Results: article PMC2871064 (Cancer research, 2010)
Read-outs that look alike come from different tables or passages of the source.

Columns and labels:
[1] = system: stage 4 melanoma; details: cited from earlier work
[2] = system: SK-MEL-3 cells; experiment: Binding of [^131I]MIP-1145 to melanotic SK-MEL-3 cells; format: cell-based, human
How it was run: (§1)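 Cells per well: 50,000 for SK-MEL-3, 25,000 for A375, attached overnight. Time course: up to 6 h at 37 °C with 11.5 nM tracer (~9 × 10⁵ CPM/well) in D-MEM/0.5% BSA. Acid wash (50 mM glycine, 150 mM NaCl, pH 3.0, 4 °C, 5 min) strips the surface fraction for gamma counting; cells are scintillation-counted. Competition: 2 h, 3.6 nM tracer plus 1.6–1,600 nM unlabeled compound.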

[3] = system: A375 cells; experiment: Binding of [^131I]MIP-1145 to amelanotic A375 cells; format: cell-based, human
How it was run: as §1

[4] = 2 hours, 3.6 nM tracer, up to 1.6 uM cold compound

In the case of interferon alpha-2b, the Objective response rate ([1]; stage 4 disease, high-dose) is listed as 14%.
For `CN(C)/N=N/c1[nH]cnc1C(N)=O` [Dacarbazine], the Objective response rate ([1]; stage 4 melanoma patients) is given as 16%.
With `CCN(CC)CCNC(=O)c1cc(I)c(NC(=O)c2ccc(F)cc2)cc1OC` [MIP-1145, N-(2-diethylamino-ethyl)-4-(4-fluoro-benzamido)-5-iodo-2-methoxy-benzamide] the “Competition by non-radiolabeled MIP-1145 for [^131I]MIP-1145 binding” value [2, 4] was “very little competition”, the “Cell associated fraction of the total added” value ([2]; after 6 hours, 11.5 nM) was “approximately 43%” and the “Competition by non-radiolabeled MIP-1145 for [^131I]MIP-1145 binding” value [3, 4] was “very little competition”. For the same compound, the “Cell associated fraction of the total added” value ([3]; after 6 hours, 11.5 nM) was “about 13%”.
